The values that follow come from ChEMBL document CHEMBL4513216, “Probing the Open Global Health Chemical Diversity Library for Multistage-Active Starting Points for Next-Generation Antimalarials” (ACS Infect Dis, 2020).

The series in a line: Toxicity liver stage against HepG2, at 10uM. The class given is cell-based. On the set-up: test concentration 10 uM, cell line HepG2-A16-CD81EGFP. As to conditions: human, HepG2-A16-CD81EGFP cells; read-out: INHIBITION
The method in brief:
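Uninfected HepG2-A16-CD81EGFP cells, 3 × 10^3 per well, 1536-well, plated on prespotted compound at 10 μM final, parasite-free screening media added to match infected plates; puromycin 10 μM positive, DMSO 0.5% negative; run in parallel with 48 h PbLuc assay at 37 °C, 5% CO2; viability by CellTiter-Glo luminescence, normalized to controls.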
For `O=C(Cn1cc(I)cn1)N1CCNC1=O`, the cytotoxicity at 10 µM was found to be 1.53%. In the case of `CN(C)CC(=O)N1CCc2sc(C(=O)N3CCN(C)CC3)cc21` it was -104%; in that of `CCN(CC)[C@@H]1CN(Cc2cnn(C)c2)[C@@H]2COC[C@H]12`, 8.61%; in that of `Cc1noc(C)c1CC(=O)NCc1ccnc(OCC(F)(F)F)c1`, -7.83%. On to `COc1ccc2c(c1)OCC(CNc1cc(N)nc(SC)n1)C2` (stereo unspecified), for which the cytotoxicity at 10 µM was 34.4%. In the case of `Cc1cc(C(O)CCNC(=O)COc2ccccc2F)c(C)o1` (stereo unspecified) it was 0.931%. As for `Cc1cccc(CN(Cc2ccccn2)Cc2ncc(C(C)(C)C)o2)c1`, the figure is 3.49%. As for `CC(CC(=O)Nc1ncn(CC(=O)N2CCCCCC2)n1)C1CC1` (stereo unspecified), the figure is 5.75%; as for `CC(C)Cc1nc(CN2CCC(NC(=O)c3cccs3)CC2)no1`, -2.56%; as for `COc1ccc(C(=O)N(C)Cc2nnc3ccccn23)c(OC)c1`, -3.03%. As to `O=C(Cc1ccsc1)N1CCC(O)(CN2CCc3ccccc3C2)C1` (stereo unspecified), the cytotoxicity at 10 µM was -7.27%. In the case of `CCC1CCCCN1Cc1nc2c(cnn2C)c(=O)[nH]1` (stereo unspecified) it was -3.18%; in that of `CCC(C)NC(=O)Nc1ccc(CN2CCOC2=O)cc1` (stereo unspecified), 10.5%; in that of `O=C(c1cc(COc2ccc3c(c2)OCO3)[nH]n1)N1CCSCC1`, -7.05%.

In the case of `CC(C)NCC1OCCc2cn(C)nc21` (stereo unspecified), the cytotoxicity at 10 µM is 9.91%. In the case of `CCS(=O)(=O)N1CCOC2(COCCN(C(C)=O)C2)C1` (stereo unspecified) it was 15.7%. In the case of `COc1cccc(C2CC(=O)Nc3nc(N4CCCCC4)sc32)c1OC` (stereo unspecified) it was 10.4%; in that of `CCOc1c(CNCCCn2ccnc2)cc(Cl)cc1OC`, -3.88%; in that of `COc1ccc(CN(C)[C@@H]2CN(C(=O)c3cccn3C)C[C@H]2O)cc1`, -21.5%.

Regarding `CN(CC1Cc2ccccc2CN1C)c1nc(N)nc2c1CCNCC2` (stereo unspecified), the cytotoxicity at 10 µM came out at 0.0642%. Consider `Cn1cncc1CN1CCC2(CCCN2c2ncccn2)CC1`, for which the cytotoxicity at 10 µM turned out to be 9.37%.

For `COc1ccc(-c2n[nH]c(C)c2CC(=O)N2CCOCC2)cc1`, the cytotoxicity at 10 µM is -14.2%. As for `Cn1c(C(=O)N2CCC(C(N)=O)C2)c(Cl)c2ccccc21` (stereo unspecified), the figure is 2.03%; as for `CC(O)CN1CCN(C(=O)c2ccc(Cn3cccn3)cc2)CC1` (stereo unspecified), -1.45%; as for `CC(SCC(=O)NCCC#N)c1ccc(Cl)cc1` (stereo unspecified), 10.6%. Regarding `CCN1CCN(Cc2nc(CCc3ccccc3)n[nH]2)CC1`, the cytotoxicity at 10 µM is -10.7%.

As to `CCc1oc(C(=O)N(C)Cc2ccncc2)cc1CN(CC)CC`, the cytotoxicity at 10 µM is -1.81%. In the case of `O=C(N[C@@H]1CC[C@@H](N2CCCC2)[C@@H]1O)c1cc2ccccc2[nH]1` it was -4.92%; in that of `CS(=O)(=O)N1Cc2nccn2CC(Cn2ncccc2=O)C1` (stereo unspecified), -2.04%; in that of `Cc1ccc(S(=O)(=O)NC(=O)C2(c3ccc(F)cc3)CCC2)c(C)c1`, -1.09%. In the case of `Cc1nn(C)c(N(C)C)c1CNCc1cccc(Cn2cncn2)c1` it was -7.85%; in that of `CCc1[nH]ncc1C(=O)N1CCCC(n2nc(C)cc2C)C1` (stereo unspecified), -15.6%; in that of `CC(C)c1cnc(CN(C)C2CCN(CCc3ccncc3)C2)o1` (stereo unspecified), -0.296%.

Turning to `Cc1ccc(NC(=O)N(C)CC(O)COCCOC(C)C)c(Br)c1` (stereo unspecified), the cytotoxicity at 10 µM stood at 11.2%.

As to `CC(=O)c1cc(CN2C[C@@H](N(C)C)[C@H](C(C)C)C2)cs1`, the cytotoxicity at 10 µM came out at 0.305%. Turning to `CCOc1ncccc1NC(=O)c1ccc(C(C)=O)s1`, the cytotoxicity at 10 µM was found to be 2.99%. As for `COCC(=O)N1CC[C@H]2C[C@H](c3nnc(C4CC4)o3)O[C@@H]2C1`, the figure is 4.85%.

As to `CCn1nc2ccc(S(=O)(=O)N3CCSCC3)cn2c1=O`, the cytotoxicity at 10 µM amounted to 2.4%. In the case of `COCC1CN(C(=O)c2ccco2)Cc2nccn2C1` (stereo unspecified) it was -107%; in that of `COc1ccccc1OCCNC(=O)CN1CCN(C)CC1C` (stereo unspecified), -12.1%. In the case of `COc1ccc(C2CCCN2C(=O)c2csc(NC(C)=O)n2)cc1` (stereo unspecified) it was -5.82%; in that of `O=C(c1ccncc1)N1C[C@H]2CC[C@@H](C1)N(C(=O)N1CCOCC1)C2`, 2.44%; in that of `CC(C)[C@H]1COC(=O)N1CC(=O)N1CCN(C(=O)c2ccco2)CC1`, 4.32%. As for `Cc1cnn(CCNCCCOc2ccc(C#N)cc2)c1`, the figure is -0.222%. For `Cc1noc(C)c1CCCNC(=O)Nc1cccc([S+](C)[O-])c1` (stereo unspecified), the cytotoxicity at 10 µM was -0.595%. As for `CCCN1CCCn2nc(CNC(=O)CCOC)cc2C1`, the figure is -12.2%; as for `CC1(C)COCCN1C(=O)Cc1csc(Cc2ccccn2)n1`, 3.31%. As for `CSC(C)CCN(Cc1ccccn1)Cc1sccc1C` (stereo unspecified), the figure is -2.49%.

On to `CC(C)C[C@H](NC(=O)c1cc(-c2cccn2C)n[nH]1)C(N)=O`, for which the cytotoxicity at 10 µM came out at 3.7%. In the case of `Cc1nc(N2CCN(C(=O)C(C)(C)C)CC2)cc(-n2cnc(C)c2C)n1` it was -23.2%. In the case of `Cc1cn2nc(N3CCN(Cc4cc(C)on4)CC3)sc2n1` it was -12.1%; in that of `CC(C)(C)c1cc(CN2C[C@H]3CC[C@@H](C2)N(Cc2ccccn2)C3)n[nH]1`, 0.541%. In the case of `O=C(Cn1nc(C(F)(F)F)c(Cl)c1C1CC1)NN1CCOCC1` it was 5.01%.

As to `COCC(=O)N1CCCn2c(CN3CCCCC3)nnc2C1`, the cytotoxicity at 10 µM is -15.8%. In the case of `CC(C)c1sc(Cl)nc1C(=O)NCc1ccncc1` it was 0.649%; in that of `Cc1cc(C(=O)N2CCC3(C2)CN(c2ccsc2)C(=O)CN3C)[nH]n1` (stereo unspecified), -75.2%. As for `CC(C)=CCC1(CO)CCCN(Cc2cnc(N3CCOCC3)nc2)C1` (stereo unspecified), the figure is -2.6%. In the case of `Fc1cnc(N2CCCC3(CCN(Cc4ccco4)C3)C2)nc1` (stereo unspecified) it was -84.9%. Consider `Cc1cnn(CC2CCCCN2CC(=O)Nc2cccnc2)c1` (stereo unspecified), for which the cytotoxicity at 10 µM amounted to 3.5%. In the case of `Cc1nc(NCc2ccc(C)o2)cc(C2CCNCC2)n1`, the cytotoxicity at 10 µM turned out to be 4.52%. In the case of `CN(C)C(=O)CN1CCC2(CC1)C[C@@H](O)[C@H](c1ccccc1)NC2=O` it was -22.4%. As for `Cc1ccccc1-c1cncc(C2CCN(CC(=O)N(C)C)CC2)n1`, the figure is -12.5%; as for `COc1ccc(-c2n[nH]c(C)c2CC(=O)NCCN2CCOCC2)cc1`, -13.4%; as for `CCN(Cc1noc(C)n1)C(=O)CC1C(=O)NCCN1CC(C)(C)C` (stereo unspecified), 2.78%. As to `CCc1nnc(CN(C)C(=O)C(CC)n2c(CC)nc3ccccc32)o1` (stereo unspecified), the cytotoxicity at 10 µM was -4.27%. With `CC(=O)N1CCO[C@@H]2CN(S(=O)(=O)C3CC3)C[C@@H]2C1`, the cytotoxicity at 10 µM was -104%. In the case of `Cc1nc(C)n(CC2CCCCN2CC(=O)NC(C2CC2)C2CC2)n1` (stereo unspecified) it was -8.61%; in that of `COc1ccc(Cc2ncc3c(n2)CN(C(=O)C(C)(C)OC)C3)cc1`, -1.24%; in that of `COc1nc(C)ccc1CNc1cc(N2CCCC2CO)ncn1` (stereo unspecified), -8.02%.

Take `COCc1ncn(Cc2nc(-c3ccco3)oc2C)n1`: the cytotoxicity at 10 µM is -8.53%. In the case of `Cc1cc(C(=O)N2CCCC(C(=O)c3nccn3C)C2)c(=O)[nH]c1C` (stereo unspecified) it was 3.15%; in that of `O=C(c1ccc(=O)[nH]n1)N1CCNCC1c1ccccc1` (stereo unspecified), -2.44%; in that of `CC(CC#N)NC(=O)c1cc(Br)c2c(c1)OCCO2` (stereo unspecified), 5.56%. On to `COc1cc(C)ccc1OCC(=O)NS(=O)(=O)c1cccnc1`, for which the cytotoxicity at 10 µM was determined as 4.03%.

For the compound `CCC(C)NS(=O)(=O)Cc1cccc(NC(=O)c2cc[nH]c2C)c1` (stereo unspecified), the cytotoxicity at 10 µM stood at 3.77%. In the case of `Cc1ccc(C(=O)N2CCC3(CC2)COC(COc2cccnc2)C3)o1` (stereo unspecified) it was -3.16%. As for `Cc1ccc(C(=O)N2C[C@H]3CCCC(OCc4cccnc4)[C@H]3C2)cn1` (stereo partly specified), the figure is 4.93%. For `COc1ccc(CCC2CCCN(CC(=O)O)C2)cc1` (stereo unspecified), the cytotoxicity at 10 µM is 3.38%.

As to `Cc1noc(C)c1CN1Cc2cnn(C)c2C(COCC2CC2)C1` (stereo unspecified), the cytotoxicity at 10 µM was -76.5%. As for `CCCC(=O)NCc1cccc(C(=O)OC)c1`, the figure is 5.99%; as for `COc1ccc(C(C)Nc2ncc(C(N)=O)cc2Cl)cc1OC` (stereo unspecified), 3.54%. In the case of `O=C(N1CCN(c2ccccc2O)CC1)C1(O)Cc2ccccc2C1` it was 0.0894%; in that of `COc1cc(CNc2cc(N3CCCC3CO)ncn2)ccn1` (stereo unspecified), -28.5%; in that of `CCOc1ccc(CCCC(=O)N2CCC(C(=O)NC)C2)cc1C` (stereo unspecified), 1.85%.

Turning to `Cc1nn(CC(=O)NCC2(C(N)=O)CCOCC2)c(C)c1Cl`, the cytotoxicity at 10 µM came out at 2.83%.

Take `Cc1nc(-c2cccc(C(=O)O)c2)cc(C2CCN(C(C)C)C2)n1` (stereo unspecified): the cytotoxicity at 10 µM came out at 5.32%. For `OC(COc1ccccc1)CN1CCc2c(ncn2C2CC2)C1` (stereo unspecified), the cytotoxicity at 10 µM is 2.48%. Consider `CCN(CCCNC(=O)c1ccc(C)[nH]c1=O)S(C)(=O)=O`, for which the cytotoxicity at 10 µM was -8.01%. As to `Cn1c(=O)c2cc(C(=O)NCc3ccccn3)ccc2n(C)c1=O`, the cytotoxicity at 10 µM was -6.14%. As for `Cc1c(Br)cccc1NC(=O)N(C)CCO`, the figure is -24.5%.

Consider `COCC(=O)N1CCCn2c(CN3CCCC3)nnc2C1`, for which the cytotoxicity at 10 µM is -130%. In the case of `c1csc(CN2CCCN(c3ncnc4[nH]ccc34)CC2)c1` it was 5.51%; in that of `FC(F)Oc1ccc(CNCc2cc(Br)c3c(c2)OCO3)cc1`, 35.1%; in that of `CN1CCN(C(=O)CCc2cccnc2)c2ccc(F)cc21`, -2.23%. As for `CCN(c1ccccc1)S(=O)(=O)c1cc(C(=O)O)cc2c1CCC2`, the figure is 9.69%; as for `Cn1nnc(NCc2ccc(OCc3ccc(Cl)cc3)cc2)n1`, -2.56%.
